High-throughput results: PubChem, Broad Institute
Compounds with a hit are over-represented: about 2.6% of the library has one in this group of screens.
E-selectin induc – induces E-selectin expression in human endothelial cells | P16581 | HUVEC E-selectin immunofluorescence imaging; normalized: neutral wells 0, TNF-alpha wells 100 | activation, % at 7.58 µM | 260,000 compounds, 0.37% hits | AID 686992;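 active means mean E-selectin-positive cell signal at least 10% of the positive control, reached in at least 60% of replicates, without over 20% cell loss; inconclusive means no rule given, readout overlaps actives, possibly toxicity-flagged; inactive means the rest, including those meeting only one limit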
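Assay system: HUVEC, human umbilical vein endothelial cells / Amount: 3,000 HUVEC/well / Controls: TNF-alpha positive control, DMSO neutral control / Compound dosing: single concentration / Medium: EGM-2 over gelatin coat / Evaluation: percent E-selectin-positive cells / Signal: immunofluorescence imaging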
GSIS activator – GLuc luminescence reporter in INS-1E cells, primary screen for activators of glucose-dependent secretion of insulin; INS-1E GLuc reporter insulin secretion, 2-3 h; activation, % at 16.6 µM; 370,000 compounds, 0.61% hits; AID 743287;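 active means lowest replicate activation of at least 40%, so every replicate reaches that level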;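 further: 0% = median of neutral control wells and 100% = median of IBMX positive control wells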
DENV2 CPE rescue – protects cells from dengue virus 2 cytopathic effect | DENV2-infected cells, cytopathic effect rescue, plate reader | CPE inhibition, % at 9.99 µM | 350,000 compounds, 1.7% hits | AID 651640; in the data active means CPE inhibition above about 20%, passing the limit was not always enough; inconclusive means no clear call, values can overlap the other calls; tested in BHK-21 cells;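 further: 0% = median of neutral control wells and 100% = median of positive control wells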
F508del corr – correctors of CFTR F508del function in bronchial epithelial cells; AID 720511; 350,000 compounds, 0.36% hits; activity (quench increase), % at 7.58 µM; CFBE cells, YFP halide quenching; stimulated with forskolin plus potentiator P3; % fluorescence drop versus neutral controls;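 active means mean added fluorescence quench of at least 8% versus neutral control, with both replicates also reaching 8%; inconclusive means only one of the mean or replicate conditions met; inactive means mean below 8% and not both replicates reaching 8%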;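 further: cells transiently co-express mutant CFTR-F508del with the halide-sensitive YFP; corrector assay measuring rescue of mutant channel to the surface after 24 h compound exposure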
miR122 inh – miR-122 inhibition in Huh7 cells | Huh7 miR-122 Renilla luciferase sensor, 48 h; neutral wells = 0, positive control = 100 | activation (reporter increase), % at 12.5 µM | 340,000 compounds, 0.3% hits | AID 602342;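 active means mean replicate activation score at least 90 and every replicate individually at or above 90; inconclusive means only one of the two criteria met; inactive means neither criterion met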;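 further: higher luciferase means less miR-122 activity so hits act as miR-122 inhibitors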
ERAP1 inh – ERAP1 (human) enzyme inhibition; AID 652197; 340,000 compounds, 0.15% hits; Q9NZ08; recombinant ERAP1, Leu-AMC fluorescence, 60 min; inhibition, % at 10.7 µM;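 active means mean replicate inhibition of at least 30%, or all replicates individually reaching that 30% level; inactive means mean below 30% and not every replicate reaching it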;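 further: 0% = neutral control wells and 100% = L-leucinethiol positive control wells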
Numbers without * were called inactive; ? = inconclusive; . = not tested or not shown; [ ] = dose if it differs, or a comment.

SMILES	E-selectin induc	GSIS activator	DENV2 CPE rescue	F508del corr	miR122 inh	ERAP1 inh
O=C(Cc1cccnc1)N1CC(=O)N2[C@H](CO)[C@@H](c3ccc(-c4cccc(F)c4)cc3)[C@@H]2C1	.	0	.	.	.	.
O=C1NN(c2cccc(Br)c2)C(=O)/C1=C\c1ccc(O)cc1	17	-3	0	8.6*	.	0
CCOc1ccc(NC(=O)CSc2nnc(CCNC(=O)c3ccc(OC)cc3)n2CC)cc1	.	-5	.	.	-1	.
COc1ccccc1NC(=O)N(C)C[C@H]1OCc2ccccc2-c2c(n(C)c3ccccc23)C(=O)N([C@H](C)CO)C[C@H]1C	0	-20	.	0	.	.
C[C@@H]1CN([C@@H](C)CO)C(=O)Cc2cc(NC(=O)Nc3ccc4c(c3)OCO4)ccc2O[C@H]1CN(C)Cc1ccc(-c2ccccc2)cc1	.	-24	2	-2	-10[16.7 µM]	0
O=C(O)CN=C(NS(=O)(=O)c1ccc(Cl)cc1)c1ccc(F)cc1	.	2	0	-5	.	2
C[C@H]1CN([C@@H](C)CO)C(=O)c2cc(C#CCN(C)C)cnc2O[C@H]1CN(C)S(C)(=O)=O	-1	12	16	-1	-1[16.7 µM]	3
O=S(=O)(Nc1nc(SCc2ccc(Cl)cc2)n[nH]1)c1ccc(F)cc1	.	.	29*	1	-2	1
OC1(c2ccc(Cl)cc2)CCN(Cc2c[nH]c3ccccc23)CC1	0	-29	56*	2	7	-4
COc1ccccc1S(=O)(=O)N1CC[C@@H]2[C@@H](CO)Nc3ccc(-c4ccccc4F)cc3[C@@H]21	1	26	-8	1	18[16.7 µM]	-1
N#C[C@@H]1[C@@H](c2ccc(C#Cc3ccccc3F)cc2)[C@@H](CO)N1C(=O)C1CCCC1	.	-23	.	.	.	.
C[C@@H]1CN([C@H](C)CO)S(=O)(=O)c2ccc(-c3cccnc3)cc2O[C@@H]1CN(C)C(=O)c1cccc(F)c1	0	-1	1	-4	0[16.7 µM]	-3
COc1ccccc1OCCOc1ccc(/C=C2/C(=N)N3OC(C)=CC3=NC2=O)cc1OC	.	287*	.	.	-4	.
CN(C)C(=O)c1ccc(-c2ccc(C3[C@@H]4CN(C(=O)C5CCCC5)C[C@H]3N4)cc2)cc1 (stereo partly specified)	1	-12	-3	4	.	2
CN1CCCN(c2cc(-c3ccc4ccccc4c3)nc3ccnn23)CC1	150*	0	4	1	-3	7
CCN(CC(=O)NCc1cccs1)C(=O)CCOc1ccccc1	0	-10	-4	3	-5	3
C[C@H](CO)N1C[C@H](C)[C@H](CN(C)Cc2ccc(C(F)(F)F)cc2)Oc2ccc(NS(=O)(=O)c3ccc(Cl)cc3)cc2CC1=O	1	-25	-9	4	5[16.7 µM]	2
O=C(c1ccccc1F)N1CC(=O)N2[C@H](CO)[C@@H](c3ccc(C#Cc4ccc(F)cc4)cc3)[C@@H]2C1	-1	16	15	2	.	0
CCCN1C(=O)C(O)(C/C(C)=N/O)c2ccccc21 (stereo unspecified)	.	50*	.	.	0	.
Cc1ccc(C(C(=O)NC2CCCCC2)N(CCCN2CCOCC2)C(=O)c2snc(C(N)=O)c2N)cc1 (stereo unspecified)	.	-3	2	3	-1	0
CC1(c2ccc3ccccc3c2)CCC(=O)O1 (stereo unspecified)	0	28	22*	8.7*	.	0
COc1ccc(CN(C)C(=O)Cn2ccsc2=N)cc1OC	0	4	-3	0	.	-4
C[C@@H]1CN([C@H](C)CO)C(=O)c2cccc(NS(C)(=O)=O)c2O[C@H]1CN(C)Cc1ccncc1	125*	5	-2	3	-1[16.7 µM]	-1
COc1cccc(-c2nc(NCc3ccco3)c3ccccc3n2)c1O	.	76*	.	.	-6	.
C[C@H]1CN([C@@H](C)CO)C(=O)Cc2cc(NC(=O)c3ccncc3)ccc2O[C@H]1CN(C)C(=O)Nc1ccc(C(F)(F)F)cc1	33*	3	-9	-3	14[16.7 µM]	0
COc1ccc(-c2csc(NC(=S)NC(=O)/C=C/c3ccco3)n2)cc1OC	.	-5	5	9.7*	-6	-1
